Assay results taken from ChEMBL document CHEMBL1133105, “Antimalarial, antitrypanosomal, and antileishmanial activities and cytotoxicity of bis(9-amino-6-chloro-2-methoxyacridines): influence of the linker” (J Med Chem, 2000).
pIC50: −log10 of the molar value.

Experiments:
[1] = system: Leishmania infantum; test: Percentage of activity against Leishmania infantum at 6.25 uM; Toxic upon mouse primary peritoneal macrophages; format: functional, organism-based
How it was run: (§1)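 Starch-stimulated mouse peritoneal macrophages, 30 000/well, infected after 24 h with spleen-derived L. infantum amastigotes (10:1) together with 2-fold drug dilutions (12.5–1.56 µM). Incubated 7 days at 37 °C, 5% CO2. Wright-stained slides scored microscopically as % reduction of total parasite load or of infected macrophages. Uninfected treated cultures judged microscopically for macrophage toxicity.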

[2] = system: Leishmania infantum; test: Percentage of activity against Leishmania infantum at 1.56 uM; format: functional; how it was run: as §1
[3] = system: Leishmania infantum; test: Percentage of activity against Leishmania infantum at 12.5 uM Concentration; Toxic upon mouse primary peritoneal macrophages; format: functional, organism-based; how it was run: as §1
[4] = system: Leishmania infantum; test: Percentage of activity against Leishmania infantum at 3.13 uM; format: functional; how it was run: as §1
[5] = system: MRC5; test: Cytotoxicity on MRC-5 cells at 12.5 uM; format: functional; settings: Homo sapiens
How it was run: (§2)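 MRC-5 human diploid embryonic lung cells seeded at 5 000/well, washed after 24 h, then given 2-fold drug dilutions (25, 12.5, 6.25, 3.13 µM) in RPMI + 5% FCS, final DMSO below 0.5%. Incubated 7 days at 37 °C, 5% CO2. MTT colorimetric read-out, scored as % reduction of absorbance at 540 nm versus untreated controls.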

[6] = system: MRC5; test: Cytotoxicity on MRC-5 cells at 25 uM; format: functional; settings: Homo sapiens; how it was run: as §2
[7] = system: MRC5; test: Cytotoxicity on MRC-5 cells at 3.13 uM; format: functional; settings: Homo sapiens; how it was run: as §2
[8] = system: MRC5; test: Cytotoxicity on MRC-5 cells at 6.25 uM; format: functional; settings: Homo sapiens; how it was run: as §2
[9] = system: Plasmodium falciparum; test: In vitro sensitivity for Plasmodium falciparum FcB1R; format: functional, organism-based
How it was run: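 Asynchronous P. falciparum cultures in human erythrocytes (0.5% parasitemia, 1% haematocrit) exposed to serially diluted drug for 24 h at 37 °C. [3H]hypoxanthine (0.5 µCi/well) then added for a further 24 h. Uptake compared with drug-free controls on the same plate. IC50 taken from the concentration–response curve, averaged over independent experiments. DMSO ≤0.1%.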

[10] = system: Trypanosoma cruzi; test: Percentage of activity against Trypanosoma cruzi at 1.56 uM; format: functional
How it was run: (§3)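 Mouse peritoneal macrophages, 30 000/well, infected after 24 h with about 100 000 T. cruzi trypomastigotes per well plus 2-fold drug dilutions (12.5–1.56 µM). Incubated 4 days at 37 °C, 5% CO2. Methanol-fixed, Giemsa-stained and scored microscopically as % reduction of total parasite load (free trypomastigotes plus intracellular amastigotes) versus untreated controls.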

[11] = system: Trypanosoma cruzi; test: Percentage of activity against Trypanosoma cruzi at 12.5 uM; Toxic upon mouse primary peritoneal macrophages; format: functional, organism-based; how it was run: as §3
[12] = system: Trypanosoma cruzi; test: Percentage of activity against Trypanosoma cruzi at 3.13 uM; format: functional; how it was run: as §3
[13] = system: Trypanosoma cruzi; test: In Vitro evaluation for the percentage of activity towards Trypanosoma cruzi at 6.25 uM Concentration; Toxic upon mouse primary peritoneal macrophages; format: functional, organism-based; how it was run: as §3
[14] = system: Trypanosoma brucei; test: Percentage of activity against Trypanosoma brucei at 6.25 uM; format: functional
How it was run: (§4)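 Bloodstream-form T. brucei in HMI-9 medium, 10 000 parasites/well, exposed to 12.5, 6.25, 3.13 and 1.56 µM drug for 4 days. Read-out is % inhibition of parasite multiplication. Macrophage toxicity judged on mouse primary peritoneal macrophages.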

[15] = system: Trypanosoma brucei; test: Percentage of activity against Trypanosoma brucei at 1.56 uM; format: functional; how it was run: as §4
[16] = system: Trypanosoma brucei; test: Percentage of activity against Trypanosoma brucei at 3.13 uM; format: functional; how it was run: as §4
[17] = system: Leishmania infantum; test: Percentage of activity against Leishmania infantum 6.25 uM; format: functional; how it was run: as §1
[18] = system: Leishmania infantum; test: In Vitro evaluation for the percentage of activity towards Leishmania infantum at 12.5 uM Concentration; format: functional; how it was run: as §1
[19] = system: Trypanosoma cruzi; test: Percentage of activity against Trypanosoma cruzi at 12.5 uM; format: functional; how it was run: as §3
[20] = system: Trypanosoma cruzi; test: Percentage of activity against Trypanosoma cruzi at 6.25 uM Concentration; format: functional; how it was run: as §3
[21] = system: Trypanosoma brucei; test: Percentage of activity against Trypanosoma brucei at 12.5 uM; format: functional; how it was run: as §4

SMILES | pIC50 [9] | Cytotoxicity [1] | Antileishmanial activity (% reduction of parasite load) [2] [%] | Cytotoxicity [3] | Percent antileishmanial activity (reduction of parasite load) [4] [%] | cytotoxicity at 12.5 µM [5] [%] | cytotoxicity at 25 µM [6] [%] | cytotoxicity at 3.13 µM [7] [%] | cytotoxicity at 6.25 µM [8] [%] | Parasite load reduction [10] [%] | Cytotoxicity [11] | Reduction of T. cruzi parasite load [12] [%] | Inhibition of parasite multiplication [14] [%] | Percent inhibition of parasite multiplication [15] [%] | Parasite growth inhibition [16] [%] | Antileishmanial activity (% reduction of parasite load) [17] [%] | Percent inhibition of Leishmania infantum [18] [%] | T. cruzi parasite load reduction [19] [%] | Reduction of T. cruzi parasite load [20] [%] | Inhibition of parasite multiplication [21] [%] | further results
COc1ccc2nc3cc(Cl)ccc3c(NCCCN(CCCNc3c4ccc(Cl)cc4nc4ccc(OC)cc34)C(=O)C(N)CN)c2c1 (configuration not stated) | < 6.30 | Toxic | 0 | Toxic | 0 | 0 | 0 | 0 | 0 | 0 | Toxic | 40 | 100 | 99 | 100 | – | – | – | – | – | Cytotoxicity [13]: Toxic
COc1ccc2nc3cc(Cl)ccc3c(NCCCN(CCCNc3c4ccc(Cl)cc4nc4ccc(OC)cc34)C(=O)CNC(=O)OC(C)(C)C)c2c1 | 7.04 | – | 0 | – | 40 | 100 | 100 | 0 | 20 | 0 | – | 0 | 100 | 100 | 100 | 60 | 80 | 80 | 40 | 100 | –
COc1ccc2nc3cc(Cl)ccc3c(NCCCN(CCCNc3c4ccc(Cl)cc4nc4ccc(OC)cc34)C(=O)CNC(=O)C(C)NC(=O)OC(C)(C)C)c2c1 (configuration not stated) | 6.36 | Toxic | 0 | Toxic | 0 | 71 | 100 | 31 | 41 | 0 | Toxic | 0 | 100 | 100 | 100 | – | – | – | 40 | – | –
COc1ccc2nc3cc(Cl)ccc3c(NCCCN(CCCNc3c4ccc(Cl)cc4nc4ccc(OC)cc34)C(=O)C(C)NC(=O)OCC3c4ccccc4-c4ccccc43)c2c1 (configuration not stated) | 6.63 | Toxic | 0 | Toxic | 40 | 100 | 100 | 100 | 100 | 0 | Toxic | 0 | 100 | 100 | 100 | – | – | – | – | 100 | Cytotoxicity [13]: Toxic
COc1ccc2nc3cc(Cl)ccc3c(NCCCN(CCCNc3c4ccc(Cl)cc4nc4ccc(OC)cc34)C(=O)C(CC(=O)OCC3c4ccccc4-c4ccccc43)NC(=O)OC(C)(C)C)c2c1 (configuration not stated) | 6.64 | – | 0 | – | 0 | 0 | 0 | 0 | 0 | 0 | – | 0 | 100 | 100 | 100 | 0 | 20 | 40 | 0 | 100 | –
COc1ccc2nc3cc(Cl)ccc3c(NCCCN(CCCNc3c4ccc(Cl)cc4nc4ccc(OC)cc34)C(=O)CCC(=O)N3CCOCC3)c2c1 | 6.36 | – | 0 | – | 0 | 20 | 60 | 0 | 0 | 0 | – | 0 | 100 | 100 | 100 | 0 | 0 | 60 | 0 | 100 | –

Further lines, with some results ahead:

pIC50 [9] | SMILES | Cytotoxicity [1] | Antileishmanial activity (% reduction of parasite load) [2] [%] | Cytotoxicity [3] | Percent antileishmanial activity (reduction of parasite load) [4] [%] | cytotoxicity at 12.5 µM [5] [%] | cytotoxicity at 25 µM [6] [%] | cytotoxicity at 3.13 µM [7] [%] | cytotoxicity at 6.25 µM [8] [%] | Parasite load reduction [10] [%] | Cytotoxicity [11] | Reduction of T. cruzi parasite load [12] [%] | Inhibition of parasite multiplication [14] [%] | Percent inhibition of parasite multiplication [15] [%] | Parasite growth inhibition [16] [%] | Antileishmanial activity (% reduction of parasite load) [17] [%] | Percent inhibition of Leishmania infantum [18] [%] | T. cruzi parasite load reduction [19] [%] | Reduction of T. cruzi parasite load [20] [%] | Inhibition of parasite multiplication [21] [%] | further results
6.61 | COc1ccc2nc3cc(Cl)ccc3c(NCCCN(CCCNc3c4ccc(Cl)cc4nc4ccc(OC)cc34)C(=O)C(CO)NC(=O)OC(C)(C)C)c2c1 (configuration not stated) | – | 0 | – | 0 | 0 | 0 | 0 | 0 | 0 | – | 0 | 100 | 100 | 100 | 0 | 40 | 80 | 20 | 100 | –
< 6.30 | COc1ccc2nc3cc(Cl)ccc3c(NCCCN(CCCNc3c4ccc(Cl)cc4nc4ccc(OC)cc34)C(=O)C(CC(=O)O)NC(=O)OC(C)(C)C)c2c1 (configuration not stated) | – | 0 | – | 0 | 0 | 0 | 0 | 0 | 0 | – | 0 | 100 | 100 | 100 | 0 | 0 | 80 | 0 | 100 | –
7.20 | COc1ccc2nc3cc(Cl)ccc3c(NCCCN(CCCNc3c4ccc(Cl)cc4nc4ccc(OC)cc34)C(=O)C(COC(C)=O)NC(=O)OC(C)(C)C)c2c1 (configuration not stated) | – | 0 | – | 60 | 90 | 100 | 20 | 40 | 0 | – | 0 | 100 | 100 | 100 | 80 | 90 | 70 | 40 | 100 | –
6.51 | COc1ccc2nc3cc(Cl)ccc3c(NCCCN(CCCNc3c4ccc(Cl)cc4nc4ccc(OC)cc34)C(=O)C(CN)NC(=O)OC(C)(C)C)c2c1 (configuration not stated) | Toxic | 0 | Toxic | 0 | 37 | 39 | 0 | 0 | 0 | Toxic | 40 | 100 | 99 | 100 | – | – | – | – | – | Cytotoxicity [13]: Toxic
